Assay results from different studies.
Each line is one published result; the experiments were not run side by side.
RPS6KA2 N-terminal kinase domain: Ribosomal protein S6 kinase alpha-2, N-terminal kinase domain (RPS6KA2, Homo sapiens, UniProt Q15349)
RPS6KA2: Ribosomal protein S6 kinase alpha-2 (RPS6KA2, Homo sapiens, UniProt Q15349)
RPS6KA2 C-terminal kinase domain: Ribosomal protein S6 kinase alpha-2, C-terminal kinase domain (RPS6KA2, Homo sapiens, UniProt Q15349)

SMILES | target | test | conditions | endpoint | result
Nc1ncnc2occ(-c3ccc(NC(=O)Nc4cc(C(F)(F)F)ccc4F)cc3)c12 | RPS6KA2 N-terminal kinase domain | cell-free assay, inhibitor | 20 µM | remaining signal | 0.6%
COc1ccc2c(O[C@@H]3C[C@H]4C(=O)N[C@]5(C(=O)O)CC5/C=C\CCCCC[C@H](NC(=O)OC5CCCC5)C(=O)N4C3)cc(-c3csc(NC(=O)C(C)C)n3)nc2c1C (stereo partly shown) | RPS6KA2 N-terminal kinase domain | cell-free assay, competition with immobilised ligand | 1 µM | remaining binding | 100%
COc1cc2ncnc(Nc3ccc(Oc4ccccc4)c(C)c3C)c2cc1OC | RPS6KA2 | enzyme activity, inhibitor | 1 µM | inhibition | 2%
Cc1ccc(C(=O)NCc2ccsc2)cc1C#Cc1cn(C(C)C)c2ncnc(N)c12 | RPS6KA2 | enzyme activity, inhibitor | 1 µM | activity vs control | 85%
Cc1ccc(Nc2nccc(N(C)c3ccc4c(C)n(C)nc4c3)n2)cc1S(N)(=O)=O | RPS6KA2 | enzyme activity, inhibitor | 0.3 µM | inhibition | 27%
CN(C)C(=O)Cn1cc(-c2nc([C@@](C)(c3ccc(-c4cnc(N)nc4)cc3)C3CC3)no2)cn1 | RPS6KA2 N-terminal kinase domain | cell-free assay, competition with immobilised ligand | 1 µM | remaining binding | 85%
C[C@H]1CCN(c2nccc(-c3cnn4ncccc34)n2)C1 | RPS6KA2 C-terminal kinase domain | binding, competition with immobilised ligand | 1 µM | remaining binding | 100%
C[C@@H]1CN(c2cc(-c3n[nH]c4ccc(OC5(C)CC5)cc34)ncn2)C[C@H](C)O1 | RPS6KA2 C-terminal kinase domain | cell-free assay, competition with immobilised ligand | 0.1 µM | remaining binding | 100%
CC1CCCN1c1nccc(-c2cnn3ncccc23)n1 (stereo not shown) | RPS6KA2 C-terminal kinase domain | binding, competition with immobilised ligand | 1 µM | remaining binding | 100%
O=C(O)[C@@H]1[C@@H](Cn2nnc3ccccc3c2=O)CC[C@H]1C(=O)c1ccc(OCCC2CCOCC2)cc1 | RPS6KA2 C-terminal kinase domain | cell-free assay, competition with immobilised ligand | 1 µM | remaining binding | 100%
Cc1ccc(NC(=O)c2ccc(C)c(C(F)(F)F)c2)cc1C#Cc1nn(C2CCC(O)CC2)c2ncnc(N)c12 (stereo not shown) | RPS6KA2 | cell-free assay | 10 µM | remaining signal | 38%
CN(C)c1nccc(-c2cnn3ncccc23)n1 | RPS6KA2 C-terminal kinase domain | binding, competition with immobilised ligand | 1 µM | remaining binding | 100%
Cn1cc(Cl)c2c(Oc3c(F)cc(Nc4cc(Cl)nc(N)n4)cc3F)ccnc21 | RPS6KA2 N-terminal kinase domain | cell-free assay, competition with immobilised ligand | 0.1 µM | remaining binding | 95%
Cc1ccc(C(=O)Nc2ccc(CN3CCN(C)CC3)c(C(F)(F)F)c2)cc1C#Cc1cnc2cccnn12 | RPS6KA2 | enzyme activity, inhibitor | 23.5 nM | remaining activity | 100%
N[C@H]1CCN(c2nccc(-c3cnn4ncccc34)n2)C1 | RPS6KA2 N-terminal kinase domain | binding, competition with immobilised ligand | 1 µM | remaining binding | 85%
Cc1cnc(NC2CCOCC2)nc1-n1cnc(C(=O)NC(CN)c2cc(F)cc(Cl)c2)c1 (stereo not shown) | RPS6KA2 | enzyme activity, inhibitor, radiometric | 1 µM | remaining activity | 12%
CNCc1ccc(-c2cc(-c3nc(-c4ccc(S(=O)(=O)C(C)C)cc4)cnc3N)on2)cc1 | RPS6KA2 | enzyme activity, inhibitor | 2 µM | inhibition | 49%
CN(C)c1ncc(F)c(-c2cnn3ncccc23)n1 | RPS6KA2 C-terminal kinase domain | binding, competition with immobilised ligand | 1 µM | remaining binding | 97%
CCS(=O)(=O)c1cc2cc(C[C@](O)(CC(C)(C)c3ccc(F)cc3C(N)=O)C(F)(F)F)[nH]c2cn1 | RPS6KA2 N-terminal kinase domain | cell-free assay, competition with immobilised ligand | 1 µM | remaining binding | 100%
CN(c1nccc(-c2cnn3ncccc23)n1)C1CC1 | RPS6KA2 N-terminal kinase domain | binding, competition with immobilised ligand | 1 µM | remaining binding | 99%
FC(F)(F)c1ccc2c(c1)nc(-c1cccnc1)n2C1CC1 | RPS6KA2 N-terminal kinase domain | cell-free assay, competition with immobilised ligand | 1 µM | remaining binding | 100%
CC(C)(C)c1nc(-c2cccc(NS(=O)(=O)c3c(F)cccc3F)c2F)c(-c2ccnc(N)n2)s1 | RPS6KA2 | enzyme activity, inhibitor, radiometric | 1 µM | remaining activity | 81%
COc1ccnn2ncc(-c3ccnc(N(C)C)n3)c12 | RPS6KA2 N-terminal kinase domain | binding, competition with immobilised ligand | 1 µM | remaining binding | 74%
CCN(CC)c1ccc(C2=NNC(=O)CC2C)cc1[N+](=O)[O-] (stereo not shown) | RPS6KA2 | enzyme activity, inhibitor | 10 µM | remaining activity | 98%
CCCOc1ccc(OC)c(F)c1C(=O)c1ccc(C(=O)N[C@@H]2CNC[C@H]2NC(=O)c2ccc3[nH]ncc3c2)cc1 | RPS6KA2 | enzyme activity, inhibitor | 10 µM | remaining activity | 6%
